Only some compounds are listed: those with a hit (about 2.3% of all), similar ones and a draw of the others.
C2C12 statin: suppression of simvastatin myotoxicity. rescue of ATP level, % at 7.49 µM. C2C12 myotubes + simvastatin, ATP luminescence, 48 h; scaled: DMSO 0, geranylgeraniol control 100. hit rate 0.78% among 330,000;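 active means mean ATP rescue above about 67%, or every replicate alone reaching that limit, limit read from the data, passing the limit was not always enough; inconclusive means no clear call, values can overlap the other calls; inactive means mean under the limit and some replicate under it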;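 further: myotubes were challenged with 10 µM simvastatin during compound exposure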
PDI turbidity: inhibitors of human protein disulfide isomerase | P07237 | PDI insulin aggregation turbidity, A650, 90 min | inhibition, % at 10 µM | hit rate 0.052% among 350,000;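 active means mean inhibition across replicates of 30% or more, whatever share of single replicates reach that level; inconclusive means mean inhibition below 30% while every single replicate reaches 30%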
Target sequence (P07237 whole entry, looked up): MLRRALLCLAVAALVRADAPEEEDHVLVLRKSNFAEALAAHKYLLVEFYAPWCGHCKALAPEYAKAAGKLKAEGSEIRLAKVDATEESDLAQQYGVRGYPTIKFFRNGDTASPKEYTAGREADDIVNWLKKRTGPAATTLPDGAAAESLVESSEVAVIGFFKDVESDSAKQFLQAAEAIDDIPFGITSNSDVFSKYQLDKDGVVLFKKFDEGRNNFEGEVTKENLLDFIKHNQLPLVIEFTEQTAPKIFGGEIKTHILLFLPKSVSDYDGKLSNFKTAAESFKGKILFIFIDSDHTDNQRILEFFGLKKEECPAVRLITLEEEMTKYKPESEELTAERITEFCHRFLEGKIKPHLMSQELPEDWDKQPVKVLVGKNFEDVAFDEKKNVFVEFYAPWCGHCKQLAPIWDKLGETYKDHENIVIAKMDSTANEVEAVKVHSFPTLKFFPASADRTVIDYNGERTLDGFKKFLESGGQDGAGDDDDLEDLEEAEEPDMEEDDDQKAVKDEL
Cneo AK release: Cryptococcus neoformans lysis via adenylate kinase release | hit rate 0.2% among 360,000 | C. neoformans lysis, adenylate kinase release luminescence, 4 h; normalised: neutral wells 0, clomiphene wells 100 | AID 651654 | lysis activity, % at 15 µM;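 active means mean lysis activity across replicates of at least 80%, whatever share of replicates individually reach that level; inactive means mean lysis activity below 80%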
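Assay system: C. neoformans cells. Amount: yeast cell density of 5 × 10^6 cells/mL. Technique: AK luminescence. Buffer or medium: YPD. Times: static 4 h at 37 °C with compound, 1 h detection. Dosing: single-point compound dose. Read-out: lysis from increased AK signal.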
ERp5 block: blocks human ERp5 reductase activity on insulin | Q15084 | ERp5 insulin aggregation, absorbance 650 nm, 90 min | inhibition, % at 9.99 µM | hit rate 0.05% among 350,000 | AID 651711;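 active means mean replicate inhibition above about 25%, with every replicate also reaching it, limit read from the data, passing the limit was not always enough; inconclusive means only one of those two criteria met; inactive means neither criterion met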
DENV2 CPE: inhibitors of DENV2 cytopathic effect | CPE inhibition, % at 9.99 µM | DENV2-infected cells, cytopathic effect rescue, plate reader | hit rate 1.7% among 350,000; in the data active means CPE inhibition above about 20%, passing the limit was not always enough; inconclusive means no clear call, values can overlap the other calls; tested in BHK-21 cells;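 further: 0% = median of neutral control wells and 100% = median of positive control wells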
CFTR F508del cor: CFTR F508del correction in bronchial cells; CFBE cells, YFP halide quenching; stimulated with forskolin plus potentiator P3; % fluorescence drop versus neutral controls; activity (quench increase), % at 7.58 µM; hit rate 0.36% among 350,000; AID 720511;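 active means mean added fluorescence quench of at least 8% versus neutral control, with both replicates also reaching 8%; inconclusive means only one of the mean or replicate conditions met; inactive means mean below 8% and not both replicates reaching 8%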;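 further: cells transiently co-express mutant CFTR-F508del with the halide-sensitive YFP; corrector assay measuring rescue of mutant channel to the surface after 24 h compound exposure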
* hit, by the source's call; ? = inconclusive; / = no result shown; ! = not confirmed by another sample.

SMILES | C2C12 statin | PDI turbidity | Cneo AK release | ERp5 block | DENV2 CPE | CFTR F508del cor
CCCNC(=O)N1CC2(CN(C(=O)C3CCCC3)C2)c2c([nH]c3cc(OC)ccc23)[C@@H]1CO | / | / | / | -6.8 | 15.7 | 2.5
COc1ccc(OCCOC(=O)CN2C(=O)NC3(CCCC3)C2=O)cc1 | 6.8 | -3.7 | 0.5 | -1.0 | ? | 2.1
C[C@@H]1CN([C@H](C)CO)C(=O)c2cc(C3=CCCCC3)cnc2O[C@@H]1CN(C)C(=O)c1ccccn1 | 106.0* | / | -4.6 | 2.6 | 17.6 | -0.3
COc1cccc(NC(=O)N2CC(=O)N3[C@@H](CO)[C@H](c4ccc(C#CC5CCCC5)cc4)[C@@H]3C2)c1 | / | / | / | 4.6 | ? | 1.5
Cc1ccc(Cl)cc1N1CCN(C(=O)c2cn(C)c(=O)c3c2c2ccccc2n3C)CC1 | -5.8 | 7.0 | 0.8 | 4.6 | -0.4 | 10.4*
Cc1noc(C)c1NC(=O)N(C)C[C@@H]1Oc2ccc(NS(=O)(=O)c3cccs3)cc2C(=O)N([C@@H](C)CO)C[C@H]1C | -51.0 | / | -1.5 | 1.2 | 37.6* | 0.8
Cc1cccc(C)c1NC(=O)c1nc(S(=O)(=O)Cc2ccccc2)ncc1Cl | 134.7* | 2.3 | 5.6 | 4.8 | -3.1 | 4.1
Cc1noc(C)c1S(=O)(=O)Nc1ccc2c(c1)C(=O)N([C@@H](C)CO)C[C@@H](C)[C@@H](CN(C)S(=O)(=O)c1cn(C)cn1)OCCCC[C@@H](C)O2 | / | / | -1.8 | -0.1 | -1.6 | -2.5
Cc1cn([C@H]2C[C@H](O)[C@@H](CNCc3ccc4ncccc4c3)O2)c(=O)[nH]c1=O | -0.6 | 1.7 | -1.3 | 0.6 | 94.1* | 2.0
O=C(Nc1cccc(Cl)c1)N1[C@@H]2CNC[C@H]1C2c1ccc(-c2ccccc2)cc1 (stereo partly drawn) | / | / | / | 0.4 | 66.7*! | -2.4
O=C(N[C@@H]1CC[C@H](CCNS(=O)(=O)c2ccc(F)cc2)O[C@@H]1CO)C1CC1 | -1.9 | / | -1.1 | 3.2 | 1.8 | 0.9
C/C=C/c1ccc2c(c1)O[C@H](CN(C)Cc1ccccn1)[C@@H](C)CN([C@H](C)CO)S2(=O)=O | -40.4 | / | -4.8 | -6.9 | 0.2 | -0.9
CN(C)CC1CC/C(=C\c2ccc(O)cc2)C1=O (stereo not drawn) | / | 86.6* | / | -1.3 | 0.5 | -1.9
C[C@@H]1CN([C@@H](C)CO)C(=O)c2cccc(NS(=O)(=O)c3cn(C)cn3)c2O[C@H]1CN(C)CC1CCCCC1 | -23.9 | / | 52.2 | -1.5 | 33.1* | -0.2
O=C(C1CCOCC1)N1CC2(C1)[C@H](c1ccccc1)[C@@H](CO)N2Cc1ccc(Cl)cc1 | / | / | / | -0.2 | 28.7* | -1.8
COc1ccccc1C#Cc1ccc2c(c1)[C@@H]1[C@@H](CCN1S(=O)(=O)c1ccc(F)cc1)[C@@H](CO)N2 | / | / | / | 0.3 | 29.3* | -0.5
O=C(c1ccccc1)N1CC[C@@H]2[C@H](CO)Nc3ccc(-c4ccc(F)cc4)cc3[C@@H]21 | -12.4 | / | 57.2 | / | 32.3* | -1.2
COc1ccc(-c2ccc3c(c2)[C@H]2[C@H](CCN2S(=O)(=O)c2ccccc2C)[C@H](CO)N3)cc1 | 2.9 | / | 7.0 | / | / | 0.6
CCCNC(=O)[C@H]1[C@H](CO)[C@H]2Cn3c(ccc(-c4ccccc4)c3=O)[C@@H]1N2C(=O)C1CC1 | -2.4 | / | -0.9 | 0.9 | 9.4 | /
O=C1NC(Cc2ccc(O)cc2)c2nc3ccccc3c(=O)n2-c2ccccc21 (stereo not drawn) | / | / | / | 6.0 | 38.7* | 3.8
C[C@@H]1CN([C@@H](C)CO)C(=O)c2cc(NS(C)(=O)=O)ccc2O[C@@H](C)CCCCO[C@H]1CN(C)C | 25.5 | / | -1.3 | 2.8 | -15.2 | -1.1
O=C([C@H]1[C@H](CO)[C@H]2Cn3c(ccc(C4=CCCC4)c3=O)[C@H]2N1Cc1nccs1)N1CCCCC1 | 17.8 | / | 5.1 | -0.1 | -1.0 | 4.1
C/C=C/c1ccc([C@H]2[C@@H](CO)N(C(=O)CC)C23CN(C(=O)c2ccccc2)C3)cc1 | / | / | / | -1.4 | 29.3* | 0.0
Cc1ccc(F)cc1S(=O)(=O)N[C@@H]1CCN(Cc2ccc(OC(C)C)cc2)C1 | / | / | 1.2 | 5.3 | ? | -0.1
Cc1nc(C(F)(F)F)ccc1C(=O)N1CCC1(C)C(=O)NS(=O)(=O)c1ccc(C#N)cc1 (stereo not drawn) | -4.7 | 6.0 | 0.0 | -0.3 | 30.8* | -1.1
SMILES | C2C12 statin | PDI turbidity | Cneo AK release | ERp5 block | DENV2 CPE | CFTR F508del cor
Cc1cc(Br)c(NC(=O)C(C)Sc2nnnn2C)c(Br)c1 (stereo not drawn) | 1.1 | 8.6 | 0.6 | 3.9 | 10.3 | 11.9*
CCS(=O)(=O)N1CCCCN2[C@H](CO)[C@@H](c3ccc(C#Cc4ccccc4OC)cc3)[C@@H]2C1 | / | / | 1.6 | 2.4 | 3.3 | -1.6
COc1ccc(NC(=O)Nc2ccc3c(c2)C(=O)N([C@H](C)CO)C[C@H](C)[C@H](CN(C)Cc2ccccc2)OCCCC[C@H](C)O3)cc1 | / | / | 1.4 | 0.8 | 17.2 | 0.3
CCCCN(C(=O)c1ccccc1OCc1ccc(F)cc1)c1c(N)n(CC(C)C)c(=O)[nH]c1=O | / | 3.1 | -1.4 | 3.2 | 66.4* | -0.3
COc1cc(OC)c2c(-c3cccc(-c4ccc(C(C)=O)cc4)c3)cc(=O)oc2c1 | -42.1 | 3.4 | 5.6 | / | / | /
C[C@@H]1CN([C@H](C)CO)C(=O)c2cccc(NS(=O)(=O)c3cccs3)c2O[C@H]1CN(C)C | 2.4 | / | 50.4 | -0.2 | -0.8 | 3.4
C[C@@H]1CN([C@@H](C)CO)C(=O)c2cc(C#CCC3CCCC3)cnc2O[C@H]1CN(C)S(=O)(=O)c1cccs1 | -4.6 | / | -0.3 | -1.8 | 37.8* | 0.3
O=C(Cc1ccccn1)c1ccccc1 | -2.0 | -12.5 | -0.4 | -3.9 | 49.6* | -4.2
C[C@H](CO)N1C[C@H](C)[C@H](CN(C)C(=O)Nc2cccc3ccccc23)Oc2ccc(NC(=O)c3ccncc3)cc2C1=O | -20.6 | / | / | / | / | -1.0
COc1ccc2c3c(n(C)c2c1)[C@H](CO)N(C)CC31CN(S(=O)(=O)c2cccc(F)c2)C1 | / | / | / | -2.1 | -4.9 | -2.6
C[C@H](CO)N1C[C@H](C)[C@H](CN(C)C(=O)Nc2ccccc2)Oc2ccc(NC(=O)CCC(F)(F)F)cc2CC1=O | 2.1 | / | -8.9 | 5.8 | -6.2 | 1.7
CN(C)S(=O)(=O)c1ccc(NC(=O)CN2CCOCC2)cc1 | -1.0 | -0.5 | / | -2.9 | -5.6 | -1.6
COc1ccc2c(c1)CO[C@@]21O[C@H](CCO)C[C@H](O)[C@H]1O | 4.9 | / | 0.8 | 2.9 | -3.7 | 1.5
Cc1ccc(S(=O)(=O)Nc2ccc3c(c2)C(=O)N([C@H](C)CO)C[C@H](C)[C@H](CN(C)S(=O)(=O)c2c(C)noc2C)OCCCC[C@H](C)O3)cc1 | / | / | 4.2 | 2.6 | 30.8* | 1.4
COc1cccc(-c2cnc3c(c2)C(=O)N([C@H](C)CO)C[C@H](C)[C@H](CN(C)Cc2cccc(C)c2)O3)c1 | 116.8* | / | 0.1 | 0.1 | -7.9 | 1.1
COC(=O)C1CCCN1C(=O)C1CCCN1C(=O)CNC(=O)OCc1ccccc1 (stereo not drawn) | 81.9* | -0.3 | -1.4 | / | / | /
